According to ChEMBL document CHEMBL5356951, “Semisynthetic polymyxins with potent antibacterial activity and reduced kidney cell toxicity” (RSC Med Chem, 2023):
In brackets after ≈: the same amount, converted by molar mass.

Tests used:
Assay type in all cases: functional
[1] = system: Escherichia coli; experiment: Antibacterial activity against Escherichia coli ATCC 25922 assessed as bacterial growth inhibition by broth microdilution assay
Method in brief: (§1)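 Broth microdilution. Bacteria from glycerol stocks were grown overnight on blood agar at 37 °C, then colonies were suspended in TSB and grown to OD600 0.5. Compounds were dissolved in DMSO at 6.4 mg mL−1 (stock) and serially diluted in CAMHB (Mg2+ 12.5, Ca2+ 20 μg mL−1) in polypropylene plates. Inoculum was 10^6 CFU mL−1 final, incubated at 37 °C. MIC = lowest concentration without visible growth; values consistent across at least triplicate experiments.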

[2] = system: Escherichia coli; experiment: Antibacterial activity against Escherichia coli 1313 assessed as bacterial growth inhibition by broth microdilution assay; method in brief: as §1
[3] = system: Escherichia coli; experiment: Antibacterial activity against multidrug-resistant Escherichia coli NCTC 13846 assessed as bacterial growth inhibition by broth microdilution assay
Method in brief: (§2)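 Broth microdilution MIC. Strains grown overnight on blood agar at 37 °C, colonies suspended in TSB and grown to OD600 0.5. Compounds dissolved in DMSO (6.4 mg mL−1 stock), diluted serially in CAMHB (12.5 μg mL−1 Mg2+, 20 μg mL−1 Ca2+) on polypropylene plates. Final inoculum 10^6 CFU mL−1, 37 °C under gas-permeable membrane. MIC is the lowest concentration with no visible growth, consistent across at least triplicate experiments.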

[4] = system: Klebsiella pneumoniae; experiment: Antibacterial activity against Klebsiella pneumoniae ATCC 13883 assessed as bacterial growth inhibition by broth microdilution assay; method in brief: as §1
[5] = system: Klebsiella pneumoniae; experiment: Antibacterial activity against Klebsiella pneumoniae JS-123 assessed as bacterial growth inhibition by broth microdilution assay; method in brief: as §1
[6] = system: Klebsiella pneumoniae; experiment: Antibacterial activity against Klebsiella pneumoniae NCTC 13443 assessed as bacterial growth inhibition by broth microdilution assay; method in brief: as §1
[7] = system: Acinetobacter baumannii; experiment: Antibacterial activity against Acinetobacter baumannii ATCC 19606 assessed as bacterial growth inhibition by broth microdilution assay; method in brief: as §2
[8] = system: Acinetobacter baumannii; experiment: Antibacterial activity against Acinetobacter baumannii ATCC 17978 assessed as bacterial growth inhibition by broth microdilution assay; method in brief: as §2
[9] = system: Acinetobacter baumannii; experiment: Antibacterial activity against multidrug-resistant Acinetobacter baumannii assessed as bacterial growth inhibition by broth microdilution assay; method in brief: as §2
[10] = system: Acinetobacter baumannii; experiment: Antibacterial activity against Acinetobacter baumannii 2018-006 assessed as bacterial growth inhibition by broth microdilution assay; method in brief: as §2
[11] = system: Pseudomonas aeruginosa; experiment: Antibacterial activity against Pseudomonas aeruginosa ATCC 27853 assessed as bacterial growth inhibition by broth microdilution assay; method in brief: as §1
[12] = system: Pseudomonas aeruginosa; experiment: Antibacterial activity against Pseudomonas aeruginosa NRZ 08418 assessed as bacterial growth inhibition by broth microdilution assay; method in brief: as §1
[13] = system: Pseudomonas aeruginosa; experiment: Antibacterial activity against Pseudomonas aeruginosa NRZ 03961 assessed as bacterial growth inhibition by broth microdilution assay; method in brief: as §1

SMILES	MIC [1]	MIC [2]	MIC [3]	MIC [4]	MIC [5]	MIC [6]	MIC [7]	MIC [8]	MIC [9]	MIC [10]	MIC [11]	MIC [12]	MIC [13]
CC(C)C[C@@H]1NC(=O)[C@@H](Cc2ccccc2)NC(=O)[C@H](CCN)NC(=O)[C@@H](NC(=O)[C@H](CN)NC(=O)[C@@H](NC(=O)[C@H](N)CSSCc2cccc(Cl)c2)[C@@H](C)O)CCNC(=O)[C@H]([C@@H](C)O)NC(=O)[C@H](CCN)NC(=O)[C@H](CCN)NC1=O	2 µg/mL (≈ 1.65 µM)	≤ 0.125 µg/mL	2 µg/mL (≈ 1.65 µM)	0.5 µg/mL (≈ 0.414 µM)	0.5 µg/mL (≈ 0.414 µM)	2 µg/mL (≈ 1.65 µM)	0.5 µg/mL (≈ 0.414 µM)	≤ 0.25 µg/mL	8 µg/mL (≈ 6.62 µM)	2 µg/mL (≈ 1.65 µM)	4 µg/mL (≈ 3.31 µM)	2 µg/mL (≈ 1.65 µM)	2 µg/mL (≈ 1.65 µM)
CC(C)C[C@@H]1NC(=O)[C@@H](Cc2ccccc2)NC(=O)[C@H](CCN)NC(=O)[C@@H](NC(=O)[C@@H](CO)NC(=O)[C@@H](NC(=O)[C@H](N)CSSCc2cccc(Cl)c2)[C@@H](C)O)CCNC(=O)[C@H]([C@@H](C)O)NC(=O)[C@H](CCN)NC(=O)[C@H](CCN)NC1=O	2 µg/mL (≈ 1.65 µM)	0.5 µg/mL (≈ 0.413 µM)	8 µg/mL (≈ 6.61 µM)	1 µg/mL (≈ 0.827 µM)	0.25 µg/mL (≈ 0.207 µM)	0.5 µg/mL (≈ 0.413 µM)	0.5 µg/mL (≈ 0.413 µM)	0.5 µg/mL (≈ 0.413 µM)	0.5 µg/mL (≈ 0.413 µM)	0.5 µg/mL (≈ 0.413 µM)	4 µg/mL (≈ 3.31 µM)	4 µg/mL (≈ 3.31 µM)	8 µg/mL (≈ 6.61 µM)
CC(C)C[C@@H]1NC(=O)[C@@H](Cc2ccccc2)NC(=O)[C@H](CCN)NC(=O)[C@@H](NC(=O)[C@@H](CN)NC(=O)[C@@H](NC(=O)[C@H](N)CSSCc2cccc(Cl)c2)[C@@H](C)O)CCNC(=O)[C@H]([C@@H](C)O)NC(=O)[C@H](CCN)NC(=O)[C@H](CCN)NC1=O	2 µg/mL (≈ 1.65 µM)	0.5 µg/mL (≈ 0.414 µM)	16 µg/mL (≈ 13.2 µM)	0.5 µg/mL (≈ 0.414 µM)	2 µg/mL (≈ 1.65 µM)	8 µg/mL (≈ 6.62 µM)	0.5 µg/mL (≈ 0.414 µM)	0.5 µg/mL (≈ 0.414 µM)	0.5 µg/mL (≈ 0.414 µM)	0.5 µg/mL (≈ 0.414 µM)	1 µg/mL (≈ 0.827 µM)	0.5 µg/mL (≈ 0.414 µM)	2 µg/mL (≈ 1.65 µM)
CC(C)C[C@@H]1NC(=O)[C@@H](Cc2ccccc2)NC(=O)[C@H](CCN)NC(=O)[C@@H](NC(=O)CNC(=O)[C@@H](NC(=O)[C@H](N)CSSCCC2CCCCC2)[C@@H](C)O)CCNC(=O)[C@H]([C@@H](C)O)NC(=O)[C@H](CCN)NC(=O)[C@H](CCN)NC1=O	2 µg/mL (≈ 1.72 µM)	0.5 µg/mL (≈ 0.429 µM)	8 µg/mL (≈ 6.86 µM)	1 µg/mL (≈ 0.858 µM)	0.5 µg/mL (≈ 0.429 µM)	1 µg/mL (≈ 0.858 µM)	0.5 µg/mL (≈ 0.429 µM)	0.5 µg/mL (≈ 0.429 µM)	1 µg/mL (≈ 0.858 µM)	0.5 µg/mL (≈ 0.429 µM)	2 µg/mL (≈ 1.72 µM)	2 µg/mL (≈ 1.72 µM)	4 µg/mL (≈ 3.43 µM)
CC(C)C[C@@H]1NC(=O)[C@@H](Cc2ccccc2)NC(=O)[C@H](CCN)NC(=O)[C@@H](NC(=O)[C@@H](CCN)NC(=O)[C@@H](NC(=O)[C@H](N)CSSCc2cccc(Cl)c2)[C@@H](C)O)CCNC(=O)[C@H]([C@@H](C)O)NC(=O)[C@H](CCN)NC(=O)[C@H](CCN)NC1=O	2 µg/mL (≈ 1.64 µM)	0.5 µg/mL (≈ 0.409 µM)	4 µg/mL (≈ 3.27 µM)	1 µg/mL (≈ 0.818 µM)	0.5 µg/mL (≈ 0.409 µM)	0.5 µg/mL (≈ 0.409 µM)	0.5 µg/mL (≈ 0.409 µM)	1 µg/mL (≈ 0.818 µM)	1 µg/mL (≈ 0.818 µM)	0.5 µg/mL (≈ 0.409 µM)	2 µg/mL (≈ 1.64 µM)	2 µg/mL (≈ 1.64 µM)	2 µg/mL (≈ 1.64 µM)
CC(C)CCSSC[C@@H](N)C(=O)N[C@H](C(=O)N[C@H](CO)C(=O)N[C@H]1CCNC(=O)[C@H]([C@@H](C)O)NC(=O)[C@H](CCN)NC(=O)[C@H](CCN)NC(=O)[C@H](CC(C)C)NC(=O)[C@@H](Cc2ccccc2)NC(=O)[C@H](CCN)NC1=O)[C@@H](C)O	2 µg/mL (≈ 1.73 µM)	0.5 µg/mL (≈ 0.433 µM)	16 µg/mL (≈ 13.8 µM)	0.5 µg/mL (≈ 0.433 µM)	0.5 µg/mL (≈ 0.433 µM)	1 µg/mL (≈ 0.865 µM)	0.25 µg/mL (≈ 0.216 µM)	0.25 µg/mL (≈ 0.216 µM)	0.5 µg/mL (≈ 0.433 µM)	0.5 µg/mL (≈ 0.433 µM)	4 µg/mL (≈ 3.46 µM)	8 µg/mL (≈ 6.92 µM)	8 µg/mL (≈ 6.92 µM)
CC(C)C[C@@H]1NC(=O)[C@@H](Cc2ccccc2)NC(=O)[C@H](CCN)NC(=O)[C@@H](NC(=O)[C@@H](CN)NC(=O)[C@@H](NC(=O)[C@H](N)CSSCCC2CCCCC2)[C@@H](C)O)CCNC(=O)[C@H]([C@@H](C)O)NC(=O)[C@H](CCN)NC(=O)[C@H](CCN)NC1=O	2 µg/mL (≈ 1.67 µM)	0.5 µg/mL (≈ 0.419 µM)	4 µg/mL (≈ 3.35 µM)	1 µg/mL (≈ 0.837 µM)	1 µg/mL (≈ 0.837 µM)	1 µg/mL (≈ 0.837 µM)	0.5 µg/mL (≈ 0.419 µM)	1 µg/mL (≈ 0.837 µM)	1 µg/mL (≈ 0.837 µM)	0.5 µg/mL (≈ 0.419 µM)	2 µg/mL (≈ 1.67 µM)	2 µg/mL (≈ 1.67 µM)	2 µg/mL (≈ 1.67 µM)
